A3G deaminase – APOBEC3G DNA deaminase inhibitors, primary screen, biochemical, fluorescence, single-stranded DNA substrate, uHTS; 330,000 compounds, 0.28% hits; AID 493012, 2011; DNA dC->dU-editing enzyme APOBEC-3G (Homo sapiens), Q9HC16; inhibition, % at 20 µM; recombinant A3G, ssDNA deamination FAM/TAMRA fluorescence;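 active means inhibition of at least 40% at 20 µM, with no more than 30% in the related APOBEC3A deaminase screen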;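 further: plate controls were DMSO wells with A3G for no effect and wells lacking A3G enzyme for full effect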
Target sequence (Q9HC16 whole entry, looked up): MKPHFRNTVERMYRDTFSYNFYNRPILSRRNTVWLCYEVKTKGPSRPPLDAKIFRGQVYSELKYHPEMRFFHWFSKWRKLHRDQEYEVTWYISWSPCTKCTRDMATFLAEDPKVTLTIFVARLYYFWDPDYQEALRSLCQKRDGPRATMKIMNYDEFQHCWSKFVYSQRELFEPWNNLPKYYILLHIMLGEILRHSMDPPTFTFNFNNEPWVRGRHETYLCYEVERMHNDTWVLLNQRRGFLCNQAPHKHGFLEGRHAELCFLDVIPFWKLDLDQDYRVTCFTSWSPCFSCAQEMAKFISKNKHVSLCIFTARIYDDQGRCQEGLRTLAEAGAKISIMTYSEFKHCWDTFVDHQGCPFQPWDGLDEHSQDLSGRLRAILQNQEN
HKDC1 inhibitor – HKDC1 hexokinase inhibitors, primary screen, biochemical, fluorescence, uHTS | inhibition, % at 20 µM | Q2TB90 | 340,000 compounds, 0.16% hits | recombinant HKDC1, G6PDH/diaphorase resazurin coupled fluorescence | AID 493160, 2011;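 active means inhibition above about 35% when tested at 20 µM, limit read from the data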;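 further: plate controls were DMSO wells with enzyme for no effect and DMSO wells lacking enzyme for full effect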
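Test system: HK5 enzyme. Quantity: 5 µg/mL HK5 final. Reagent: glucose and ATP substrates. Schedule: 90 min reaction incubation at room temperature, dark. Technique: resazurin-to-resorufin fluorescence via G6PDH and diaphorase coupling, 525/613 nm. Control set: DMSO wells with and without enzyme mix.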
hiPSC survival – enhancers of single-cell hiPSC survival, primary screen, ATPlite luminescence. 100% = ROCK inhibitor wells, 0% = DMSO. survival enhancement, % at 20 µM. 360,000 compounds, 0.044% hits. AID 602274, 2012; in the data active means survival enhancement above about 18%;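 further: cells exposed to compounds for 16 hours before the ATP read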
PfGluPho inh – PfG6PD enzyme inhibitors, primary screen, biochemical, fluorescence intensity, uHTS | AID 504690, 2011 | 350,000 compounds, 0.78% hits | inhibition, % at 20 µM | glucose-6-phosphate dehydrogenase-6-phosphogluconolactonase (Plasmodium falciparum 3D7) | PfGluPho enzyme, NADPH resazurin-diaphorase fluorescence;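 active means inhibition reaching at least a set limit at 20 µM in the primary screen, cut at about 59% in these data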;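 further: 0% = DMSO wells with substrate and 100% = DMSO wells lacking glucose-6-phosphate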
APOBEC3A inh – APOBEC3A ssDNA deaminase inhibitors, primary screen, selectivity assay for APOBEC3G inhibitor project, biochemical, FAM/TAMRA oligo cleavage fluorescence; DNA dC->dU-editing enzyme APOBEC-3A (Homo sapiens), P31941; 330,000 compounds, 0.41% hits; AID 493011, 2011; recombinant A3A, FAM/TAMRA ssDNA deamination fluorescence; inhibition, % at 20 µM;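 active means at least 40% inhibition at 20 µM here, with at most 30% in a related deaminase screen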;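 further: plate controls were A3A with DMSO for no effect and wells lacking A3A enzyme for full effect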
Target sequence (P31941 whole entry, looked up): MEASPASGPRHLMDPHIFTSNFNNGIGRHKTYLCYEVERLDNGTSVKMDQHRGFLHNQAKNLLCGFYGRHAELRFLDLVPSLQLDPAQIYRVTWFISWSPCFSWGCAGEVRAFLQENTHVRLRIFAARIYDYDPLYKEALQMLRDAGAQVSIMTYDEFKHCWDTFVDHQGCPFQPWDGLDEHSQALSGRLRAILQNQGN
PfG6PD confirm – PfG6PD inhibitors, hit retest, confirmation, biochemical, fluorescence intensity, single concentration | shares compounds with PfGluPho inh | recombinant PfGluPho, NADPH-diaphorase-resazurin fluorescence | inhibition, % at 20 µM | 2,400 compounds, 34% hits | AID 504753, 2011;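 active means inhibition of at least 50% at 20 µM in any single replicate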;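 further: 0% = DMSO with substrate and 100% = DMSO lacking glucose-6-phosphate substrate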
Diaphorase 10uM – diaphorase inhibitors and chemical oxidizers, confirmation, counter-screen for P. falciparum G6PD inhibitor project, biochemical, fluorescence intensity, 10 µM NADPH | shares compounds with PfGluPho inh | diaphorase-coupled resazurin reduction, NADPH 10 uM | inhibition, % at 20 µM | 820 compounds, 39% hits;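 active means average inhibition reaching 50% or more with the compound at 20 µM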;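 further: resorufin red fluorescence formed as diaphorase reduces resazurin using NADPH; 0% = DMSO with enzyme and 100% = DMSO without enzyme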
Diaph ctr 30uM – diaphorase inhibitors and chemical oxidizers, confirmation, counter-screen for P. falciparum G6PD inhibitor project, biochemical, fluorescence intensity, 30 µM NADPH; Diaphorase/resazurin coupled assay, resorufin fluorescence; shares compounds with PfGluPho inh; inhibition, % at 20 µM; 820 compounds, 29% hits;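 active means inhibition averaging 50% or more, tested at 20 µM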;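 further: 0% = DMSO with enzyme and 100% = DMSO wells lacking diaphorase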
Numbers without * were called inactive; · = not tested or not shown. Most compounds without a hit are left out; they make up all but 1.4% or so of the library.

SMILES	A3G deaminase	HKDC1 inhibitor	hiPSC survival	PfGluPho inh	APOBEC3A inh	PfG6PD confirm	others
COc1ccc(Nc2nc(C)c(-c3ccccc3)s2)cc1	·	9.3	-2.1	75.7*	·	2.2
Cc1cc(OCC(=O)Nc2cnn(CCCC(=O)O)c2)ccc1Cl	-1.6	-1.6	-0.6	-18.6	-0.7	·
O=S1(=O)c2ccc(Br)cc2N2CCC[C@H]2CN1Cc1ccccc1	5.8	4.9	-0.8	72.7*	3.2	7.5
O=S(=O)(Nc1ccc(Cl)cc1)c1ccc(N2CCOCC2)c(NC(=S)NCCN2CCOCC2)c1	35.1	-4.5	-0.4	69.2*	0.7	63.1*	Diaphorase 10uM=-11.3;Diaph ctr 30uM=-2.2
CC(C)(NC(=O)c1ccccc1)c1nc2ccccc2s1	22.3	-2.5	-0.6	60.2*	4.1	37.7
O=C(COc1ccc(Cl)cc1)NCc1n[nH]c(=O)c2ccccc12	-7.4	-1.8	0.5	5.0	-1.6	·
C#CCOCCOCCOCCNc1nc(N2CCN(C(=O)CCCCCCCCCCNC(=O)[C@H](CCCCN)n3cc(C[C@@H](C)CC)nn3)CC2)nc(N2CCN(C(=O)CCCCCCCCCCNC(=O)[C@H](CCCN=C(N)N)n3cc(C[C@@H](C)CC)nn3)CC2)n1	-10.9	16.4	-4.6	52.1	-7.0	·
C=CCOc1c(Cl)cc(CNc2ccc(N(C)C)cc2)cc1OC	-0.1	4.5	-4.0	78.7*	-1.7	51.0*	Diaphorase 10uM=-0.3;Diaph ctr 30uM=-3.2
CCc1ccn2cc(-c3ccc4c(c3)OCO4)nc2c1	-3.3	-0.2	-1.0	64.9*	-2.7	23.4
CCN(C(=O)CN1CCN(c2ccc(O)cc2)CC1)c1c(N)n(Cc2ccccc2)c(=O)[nH]c1=O	14.7	10.0	1.3	73.1*	-1.5	35.6
CC(OC(=O)C1CCN(S(=O)(=O)c2ccc3c(c2)OCCO3)CC1)C(=O)NC1(C#N)CCCCC1 (stereo not drawn)	·	-5.0	-0.3	-19.3	·	·
O=C(c1cc(-c2ccc(Cl)cc2)n(-c2ccc(Cl)c(Cl)c2)n1)N1CCOCC1	-6.0	2.8	-1.7	30.7	3.6	·
Oc1ccc(/C=N/N2CCCCC2)c(O)c1O	5.4	-1.4	0.2	117.9*	8.4	91.6*	Diaphorase 10uM=98.4*;Diaph ctr 30uM=96.1*
CCOc1cc(CNc2ccc(N3CCCC3)cc2)cc(Cl)c1OC	7.7	2.3	-2.6	83.6*	-2.3	63.0*	Diaphorase 10uM=-4.1;Diaph ctr 30uM=-4.7
CCCc1ccc(/C=C2\C(=O)c3ccccc3C(O)=C2C(=O)OCC)cc1	-0.5	·	·	·	-1.9	·
N#CC(c1nc2ccccc2nc1N1CCCC1)S(=O)(=O)c1ccccc1 (stereo not drawn)	26.2	6.2	-2.7	28.9	-0.6	·
O=S1(=O)c2ccc(Br)cc2N2CCC[C@@H]2CN1Cc1ccc(Cl)cc1	·	-1.1	0.2	62.9*	·	7.2
COc1cccc(OC)c1C(=O)NC(C)CCc1ccccc1 (stereo not drawn)	-5.1	-6.7	-0.2	-8.0	-2.5	·
COCCN(C(=O)COC(=O)CCCOc1ccc(OC)cc1)c1c(N)n(Cc2ccccc2)c(=O)[nH]c1=O	-0.9	-7.9	-0.3	12.8	-0.9	·
CC1CCN(c2ccc(C(=O)Nc3ccc4c(c3)OCO4)cc2[N+](=O)[O-])CC1	1.6	-4.3	-0.6	61.6*	0.5	-13.2
O=C(NCc1ccccc1)c1cc(C2CCCN(C(=O)c3ccccc3)C2)on1 (stereo not drawn)	·	·	-0.3	·	·	·
Cc1ccccc1OCC(=O)N/N=C/c1ccc(Sc2nc3ccccc3s2)o1	-5.9	7.8	2.9	122.5*	-4.1	58.5*	Diaphorase 10uM=43.6;Diaph ctr 30uM=43.5
COc1ccccc1-c1nc(C(=O)NCC2CCCO2)cc2c1[nH]c1ccccc12 (stereo not drawn)	-10.1	0.0	-0.5	63.6*	-3.5	16.6
CCOc1ccc(CNc2ccc(N3CCCC3)cc2)cc1	8.0	18.6	-1.9	94.8*	1.7	81.5*	Diaphorase 10uM=27.0;Diaph ctr 30uM=13.9
O=C(N/N=C/c1ccccc1C(=O)O)c1cccc(S(=O)(=O)Nc2cc(Cl)ccc2Cl)c1	7.8	4.7	-0.3	-20.3	2.1	·
SMILES	A3G deaminase	HKDC1 inhibitor	hiPSC survival	PfGluPho inh	APOBEC3A inh	PfG6PD confirm	others
Cc1ccccc1OCC(=O)N/N=C/c1cn(C)c2ccccc12	-10.3	3.7	0.4	64.1*	-2.7	24.1
COCCN(C(=S)Nc1c(C)cccc1C)C(C)c1cccnc1 (stereo not drawn)	-9.2	0.7	-0.7	-1.1	-3.2	·
O=C(N/C(=C\c1ccccc1)C(=O)N1CCCCC1)c1ccc(Br)o1	0.9	-3.8	-0.4	2.0	1.9	·
COc1cc(NC(C)CCc2ccccc2)cc(OC)c1OC (stereo not drawn)	-6.6	16.2	-0.5	77.3*	-6.8	79.1*	Diaphorase 10uM=7.8;Diaph ctr 30uM=3.1
O=C(CN(CC1CCCO1)C(=O)CNS(=O)(=O)c1ccc(Cl)cc1)NC1CCCC1 (stereo not drawn)	0.0	-5.2	-0.4	-6.4	1.4	·
ONC(=Nc1ccccc1Cl)c1ccccc1Cl	-3.5	0.6	-0.4	68.2*	-1.7	41.0
CCOC(=O)Cc1cc(=O)n2[nH]c(C(C)(C)C)cc2n1	-9.6	-0.8	-0.6	77.9*	-6.5	75.5*	Diaphorase 10uM=64.1*;Diaph ctr 30uM=45.9
O=C(CCn1cccn1)N1CCCC(Nc2ccc(F)c(F)c2)C1 (stereo not drawn)	·	·	2.3	5.8	·	·
Cc1ccccc1CN1CCN(C(=O)c2ccc(F)cc2)CC1	-2.1	-3.1	-0.6	-10.0	-4.9	·
CC(SCC(=O)Nc1ccccc1)c1nc2ccccc2c(=O)[nH]1 (stereo not drawn)	-2.1	4.4	-0.5	60.4*	0.6	51.2*	Diaphorase 10uM=42.4;Diaph ctr 30uM=36.4
O=S(=O)(Nc1cccc2ccccc12)c1cccs1	-4.7	5.1	-0.3	33.8	-1.8	·
CCN(c1ccccc1)S(=O)(=O)c1ccc(C(=O)N(CCCN(C)C)c2nc3c(C)cccc3s2)cc1	-7.0	2.8	0.4	20.4	1.2	·
O=C(c1ccc2c(c1)N(Cc1ccccc1)C(=O)c1ccccc1S2)N1CCCC1	-1.0	-2.9	2.1	101.6*	3.0	71.6*	Diaphorase 10uM=61.6*;Diaph ctr 30uM=62.6*
COc1cc2ccccc2ccc1=NO	·	-1.9	-1.4	7.4	·	·
CC(=O)Nc1cccc(C(=O)NNC(=O)c2ccccc2-n2cccc2)c1	-5.3	-8.3	4.2	15.5	-4.0	·
CCOc1ccccc1CNC(=O)C1CCN(c2nn3c(=O)cc(C)nc3s2)CC1	-4.4	-2.8	0.7	-6.8	-10.7	·
COc1ccc(Cl)cc1NC(=O)CN(C)C(=O)Cc1ccc2c(c1)CCC2	-2.2	4.3	0.7	84.4*	-1.0	56.6*	Diaphorase 10uM=53.1*;Diaph ctr 30uM=51.6*
Cc1cc(Nc2ccc(C)c(Cl)c2)nc(N2CCOCC2)n1	-1.2	-1.6	-0.7	65.8*	0.1	7.6

Screening data from PubChem BioAssay.
